Columns and labels:
Rattus norvegicus [1] = assay: Biodistribution in kidney of immature female rat after 12 hour administration of 3 micro Ci (111 kBq) in the absence of 60 microg estradiol; assay type: ADME, organism-based; settings: in vivo
Procedure, shortened: (§1)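 Immature female Long Evans rats (21–24 days, 45–70 g), unanesthetized in retention cages, given 3 µCi (111 kBq) 125I-labeled steroid i.v. via lateral tail vein. Vehicle was ethanol diluted in saline containing 1% Tween-80, giving 9% ethanol final. The blocking group received 60 µg unlabeled estradiol co-injected. Rats were killed under ether by axillary bleeding, and tissues were KCl-washed and gamma-counted. Data are %ID/g, mean ± SE, n=3–5.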

Rattus norvegicus [2] = assay: Biodistribution in lungs of immature female rat after 1 hr administration of 3 micro Ci (111 kBq) in the presence of (+E2); assay type: ADME, organism-based, Lung; settings: in vivo; procedure, shortened: as §1
Rattus norvegicus [3] = assay: Biodistribution in muscle of immature female rat after 1 hr administration of 3 micro Ci (111 kBq) in the presence of (+E2); assay type: ADME, organism-based, Muscle tissue; settings: in vivo
Procedure, shortened: (§2)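 Immature female Long Evans rats (21–24 days, 45–70 g), three to five per group, given 125I-labeled steroid (3 μCi, 111 kBq) by lateral tail vein without anesthesia. Vehicle: ethanol diluted in saline with 1% Tween-80, final ethanol 9%, 0.22 μm filtered. +E2 groups received 60 μg unlabeled estradiol co-injected. Killed under ether at set times; tissues KCl-washed, blotted, weighed, gamma counted; %ID/g, mean with SE.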

Rattus norvegicus [4] = assay: Biodistribution in fat of immature female rat after 1 hr administration of 3 micro Ci (111 kBq) in the absence of 60 microg estradiol; assay type: ADME, organism-based, Adipose tissue; settings: in vivo; procedure, shortened: as §1
Rattus norvegicus [5] = assay: Biodistribution in blood of immature female rat after 12 hour administration of 3 micro Ci (111 kBq) in the absence of 60 microg estradiol; assay type: ADME, organism-based; settings: in vivo; procedure, shortened: as §1
Rattus norvegicus [6] = assay: Biodistribution in thyroid of immature female rat after 5 hour administration of 3 micro Ci (111 kBq) in the absence of 60 microg estradiol; assay type: ADME, organism-based, Thyroid gland; settings: in vivo; procedure, shortened: as §2
Rattus norvegicus [7] = assay: Biodistribution in thyroid of immature female rat after 1 hr administration of 3 micro Ci (111 kBq) in the presence of (+E2); assay type: ADME, organism-based, Thyroid gland; settings: in vivo; procedure, shortened: as §2
Rattus norvegicus [8] = assay: Biodistribution in uterus of immature female rat after 5 hour administration of 3 micro Ci (111 kBq) in the absence of 60 microg estradiol; assay type: ADME, organism-based; settings: in vivo
Procedure, shortened: (§3)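 Immature female Long Evans rats (21–24 days, 45–70 g), 3–5 per group, unanesthetized in retention cages, given 3 μCi (111 kBq) 125I-labeled steroid by lateral tail vein. Vehicle: ethanol diluted with saline containing 1% Tween-80, final ethanol 9%. +E2 group co-injected 60 μg unlabeled estradiol (1 h only). Killed under ether; tissues KCl-washed, weighed, gamma-counted. Output: %ID/g (mean, SE) and uterus to blood or nontarget (muscle, spleen, lungs) ratios.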

Rattus norvegicus [9] = assay: Biodistribution in kidney of immature female rat after 1 hr administration of 3 micro Ci (111 kBq) in the presence of (+E2); assay type: ADME, organism-based; settings: in vivo; procedure, shortened: as §1
Rattus norvegicus [10] = assay: Biodistribution in uterus / spleen, muscle, lungs of immature female rat after 1 hr administration of 3 micro Ci (111 kBq) in the absence of 60 microg estradiol; assay type: ADME, organism-based; settings: in vivo
Procedure, shortened: (§4)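 Same in vivo procedure: immature female Long Evans rats (21–24 days), three to five per group, 3 μCi (111 kBq) tracer i.v. via tail vein in 9% ethanol/saline/1% Tween-80, ± 60 μg estradiol co-injected at 1 h. Uterus %ID/g (gamma counting) divided by blood, or by nontarget organ (muscle, spleen, lungs), %ID/g to give ratios.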

Rattus norvegicus [11] = assay: Biodistribution in uterus of immature female rat after 12 hour administration of 3 micro Ci (111 kBq) in the absence of 60 microg estradiol; assay type: ADME, organism-based; settings: in vivo; procedure, shortened: as §3
Rattus norvegicus [12] = assay: Biodistribution in kidney of immature female rat after 5 hour administration of 3 micro Ci (111 kBq) in the absence of 60 microg estradiol; assay type: ADME, organism-based; settings: in vivo; procedure, shortened: as §1
Rattus norvegicus [13] = assay: Biodistribution in thyroid of immature female rat after 1 hr administration of 3 micro Ci (111 kBq) in the absence of 60 microg estradiol; assay type: ADME, organism-based, Thyroid gland; settings: in vivo; procedure, shortened: as §2
Rattus norvegicus [14] = assay: Biodistribution in liver of immature female rat after 5 hour administration of 3 micro Ci (111 kBq) in the absence of 60 microg estradiol; assay type: ADME, organism-based; settings: in vivo; procedure, shortened: as §1
Rattus norvegicus [15] = assay: Biodistribution in muscle of immature female rat after 5 hour administration of 3 micro Ci (111 kBq) in the absence of 60 microg estradiol; assay type: ADME, organism-based, Muscle tissue; settings: in vivo; procedure, shortened: as §2
Rattus norvegicus [16] = assay: Biodistribution in uterus / spleen, muscle, lungs of immature female rat after 5 hour administration of 3 micro Ci (111 kBq) in the absence of 60 microg estradiol; assay type: ADME, organism-based; settings: in vivo; procedure, shortened: as §3
Rattus norvegicus [17] = assay: Biodistribution in thyroid of immature female rat after 12 hour administration of 3 micro Ci (111 kBq) in the absence of 60 microg estradiol; assay type: ADME, organism-based, Thyroid gland; settings: in vivo; procedure, shortened: as §2
Rattus norvegicus [18] = assay: Biodistribution in uterus / blood of immature female rat after 12 hour administration of 3 micro Ci (111 kBq) in the absence of 60 microg estradiol; assay type: ADME, organism-based; settings: in vivo; procedure, shortened: as §4
Rattus norvegicus [19] = assay: Biodistribution in fat of immature female rat after 12 hour administration of 3 micro Ci (111 kBq) in the absence of 60 microg estradiol; assay type: ADME, organism-based, Adipose tissue; settings: in vivo; procedure, shortened: as §1
Rattus norvegicus [20] = assay: Biodistribution in muscle of immature female rat after 1 hr administration of 3 micro Ci (111 kBq) in the absence of 60 microg estradiol; assay type: ADME, organism-based, Muscle tissue; settings: in vivo; procedure, shortened: as §2
Rattus norvegicus [21] = assay: Biodistribution in uterus of immature female rat after 1 hr administration of 3 micro Ci (111 kBq) in the absence of 60 microg estradiol; assay type: ADME, organism-based; settings: in vivo; procedure, shortened: as §3
Rattus norvegicus [22] = assay: Biodistribution in liver of immature female rat after 3 hour administration of 3 micro Ci (111 kBq) in the absence of 60 microg estradiol; assay type: ADME, organism-based; settings: in vivo; procedure, shortened: as §1
Rattus norvegicus [23] = assay: Biodistribution in lungs of immature female rat after 5 hour administration of 3 micro Ci (111 kBq) in the absence of 60 microg estradiol; assay type: ADME, organism-based, Lung; settings: in vivo; procedure, shortened: as §2
Rattus norvegicus [24] = assay: Biodistribution in spleen of immature female rat after 12 hour administration of 3 micro Ci (111 kBq) in the absence of 60 microg estradiol; assay type: ADME, organism-based; settings: in vivo; procedure, shortened: as §2
[25] = target: Estrogen receptor (Mus musculus) (UniProt O08537+P19785); assay: Relative binding affinity (RBA) against murine cytoplasmic estrogen receptor incubated at 0-4 degree Celsius for 18 hours; assay type: protein assay
Procedure, shortened: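 Competitive binding on murine uterine cytoplasmic extract with 20 nM [3H]estradiol and competitor steroids at 2 nM–20 μM, incubated 18 h at 0–4 °C. RBA = 100 × ratio of […] concentration giving 50% competition for specific binding. Mean of three experiments with SD.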

Rattus norvegicus [26] = assay: Biodistribution in spleen of immature female rat after 1 hr administration of 3 micro Ci (111 kBq) in the absence of 60 microg estradiol; assay type: ADME, organism-based; settings: in vivo; procedure, shortened: as §2
Rattus norvegicus [27] = assay: Biodistribution in uterus / blood of immature female rat after 1 hr administration of 3 micro Ci (111 kBq) in the presence of (+E2); assay type: ADME, organism-based; settings: in vivo; procedure, shortened: as §4
Rattus norvegicus [28] = assay: Biodistribution in lungs of immature female rat after 12 hour administration of 3 micro Ci (111 kBq) in the absence of 60 microg estradiol; assay type: ADME, organism-based, Lung; settings: in vivo; procedure, shortened: as §2
Rattus norvegicus [29] = assay: Biodistribution in uterus / blood of immature female rat after 1 hr administration of 3 micro Ci (111 kBq) in the absence of 60 microg estradiol; assay type: ADME, organism-based; settings: in vivo; procedure, shortened: as §4
Rattus norvegicus [30] = assay: Biodistribution in blood of immature female rat after 1 hr administration of 3 micro Ci (111 kBq) in the presence of (+E2); assay type: ADME, organism-based; settings: in vivo; procedure, shortened: as §1

Estrogen receptor (Mus musculus), sequence (O08537 whole entry, looked up): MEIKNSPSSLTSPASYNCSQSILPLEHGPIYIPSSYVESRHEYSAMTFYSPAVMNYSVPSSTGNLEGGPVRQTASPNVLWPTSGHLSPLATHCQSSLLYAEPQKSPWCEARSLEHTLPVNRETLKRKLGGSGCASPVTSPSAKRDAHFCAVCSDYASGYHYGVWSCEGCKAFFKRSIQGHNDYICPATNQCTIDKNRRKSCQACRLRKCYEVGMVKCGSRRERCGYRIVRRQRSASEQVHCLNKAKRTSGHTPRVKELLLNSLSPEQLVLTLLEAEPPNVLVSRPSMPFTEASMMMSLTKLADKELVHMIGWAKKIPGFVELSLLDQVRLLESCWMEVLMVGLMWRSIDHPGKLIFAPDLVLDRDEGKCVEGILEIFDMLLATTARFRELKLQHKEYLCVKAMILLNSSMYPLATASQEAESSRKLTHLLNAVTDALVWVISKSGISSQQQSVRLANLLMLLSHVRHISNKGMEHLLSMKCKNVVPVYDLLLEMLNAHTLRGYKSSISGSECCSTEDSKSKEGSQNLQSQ
Estrogen receptor (Mus musculus), sequence (P19785 whole entry, looked up): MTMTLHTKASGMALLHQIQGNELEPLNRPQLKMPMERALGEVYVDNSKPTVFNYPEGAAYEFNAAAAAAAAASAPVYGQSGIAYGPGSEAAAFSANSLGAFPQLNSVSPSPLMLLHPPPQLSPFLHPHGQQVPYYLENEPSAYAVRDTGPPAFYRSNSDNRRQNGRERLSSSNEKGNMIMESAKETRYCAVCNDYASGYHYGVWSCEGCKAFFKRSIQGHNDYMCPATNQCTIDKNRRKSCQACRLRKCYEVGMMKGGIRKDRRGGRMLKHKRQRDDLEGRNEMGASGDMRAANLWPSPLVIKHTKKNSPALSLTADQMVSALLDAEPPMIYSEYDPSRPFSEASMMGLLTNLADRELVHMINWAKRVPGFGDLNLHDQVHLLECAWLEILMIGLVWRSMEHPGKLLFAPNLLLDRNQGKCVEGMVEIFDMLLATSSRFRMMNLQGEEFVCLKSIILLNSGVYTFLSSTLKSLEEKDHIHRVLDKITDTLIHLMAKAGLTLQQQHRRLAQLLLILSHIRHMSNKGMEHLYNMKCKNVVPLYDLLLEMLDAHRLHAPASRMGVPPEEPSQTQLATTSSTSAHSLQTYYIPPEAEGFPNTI

Structure (SMILES)	ID/g (Rattus norvegicus [1])	ID/g (Rattus norvegicus [2])	ID/g (Rattus norvegicus [3])	ID/g (Rattus norvegicus [4])	ID/g (Rattus norvegicus [5])	ID/g (Rattus norvegicus [6])	ID/g (Rattus norvegicus [7])	ID/g (Rattus norvegicus [8])	ID/g (Rattus norvegicus [9])	ID/g (Rattus norvegicus [11])	ID/g (Rattus norvegicus [12])	ID/g (Rattus norvegicus [13])	ID/g (Rattus norvegicus [14])	ID/g (Rattus norvegicus [15])	ID/g (Rattus norvegicus [17])	ID/g (Rattus norvegicus [19])	ID/g (Rattus norvegicus [20])	ID/g (Rattus norvegicus [21])	ID/g (Rattus norvegicus [23])	RBA [25]	further results
C[C@]12CC[C@@H]3c4ccc(O)c(F)c4CC[C@H]3[C@@H]1CC[C@@]2(O)/C=C/I	0.08%	0.75%	0.58%	2.97%	0.16%	208%	65.69%	1.82%	0.87%	0.43%	0.26%	71.61%	1.21%	0.14%	385%	0.3%	0.46%	3.75%	0.28%	55.9	uterus-to-nontarget tissue uptake ratio (Rattus norvegicus [10]): 6.39%; uterus to nontarget tissue ratio (Rattus norvegicus [16]): 10.41%; Uterus-to-blood radioactivity ratio (dimensionless) (Rattus norvegicus [18]): 2.76%; ID/g (Rattus norvegicus [22]): 2.2%; ID/g (Rattus norvegicus [24]): 0.1%; ID/g (Rattus norvegicus [26]): 0.59%; uterus/blood %ID/g ratio (Rattus norvegicus [27]): 1.02%; ID/g (Rattus norvegicus [28]): 0.1%; uterus-to-blood ratio of %ID/g (Rattus norvegicus [29]): 5.42%; ID/g (Rattus norvegicus [30]): 0.81%
C[C@@H]1Cc2c(ccc(O)c2F)[C@H]2CC[C@@]3(C)[C@@H](CC[C@@]3(O)/C=C\I)[C@H]12	0.29%	0.67%	0.44%	1.3%	0.21%	380%	98%	4.39%	0.79%	3.45%	0.67%	145%	1.36%	0.34%	898%	0.89%	0.45%	3.55%	0.48%	36.8	ID/g (Rattus norvegicus [10]): 5.41%; ID/g (Rattus norvegicus [16]): 9.44%; Uterus-to-blood radioactivity ratio (dimensionless) (Rattus norvegicus [18]): 16.64%; ID/g (Rattus norvegicus [22]): 1.18%; ID/g (Rattus norvegicus [24]): 0.25%; ID/g (Rattus norvegicus [26]): 1.16%; uterus/blood %ID/g ratio (Rattus norvegicus [27]): 1.16%; ID/g (Rattus norvegicus [28]): 0.24%; uterus-to-blood ratio of %ID/g (Rattus norvegicus [29]): 8.35%; ID/g (Rattus norvegicus [30]): 0.45%
C[C@]12CC[C@@H]3c4cc(F)c(O)cc4CC[C@H]3[C@@H]1CC[C@@]2(O)/C=C/I	0.06%	0.93%	0.54%	3.45%	0.08%	43.46%	22%	0.34%	0.66%	0.08%	0.25%	27%	2.12%	0.28%	163%	0.41%	0.73%	1%	0.54%	6.2	ID/g (Rattus norvegicus [24]): 0.05%; ID/g (Rattus norvegicus [26]): 0.57%; uterus/blood %ID/g ratio (Rattus norvegicus [27]): 1.09%; ID/g (Rattus norvegicus [28]): 0.1%; uterus-to-blood ratio of %ID/g (Rattus norvegicus [29]): 2.21%; ID/g (Rattus norvegicus [30]): 0.49%
CO[C@H]1C[C@@]2(C)[C@@H](CC[C@@]2(O)/C=C\I)[C@@H]2CCc3cc(O)c(F)cc3[C@H]21																				27.9	
CO[C@H]1C[C@@]2(C)[C@@H](CC[C@@]2(O)/C=C\I)[C@@H]2CCc3c(ccc(O)c3F)[C@H]21	1.23%	0.95%	0.77%	1.43%	0.25%	2369%	441%	10.96%	1.36%	8.31%	1.08%	551%	1.42%	0.4%	4651%	0.47%	0.66%	6.87%	0.51%	37.9	uterus-to-nontarget tissue uptake ratio (Rattus norvegicus [10]): 7.3%; uterus to nontarget tissue ratio (Rattus norvegicus [16]): 21.03%; Uterus-to-blood radioactivity ratio (dimensionless) (Rattus norvegicus [18]): 34.58%; ID/g (Rattus norvegicus [22]): 1.21%; ID/g (Rattus norvegicus [24]): 0.7%; ID/g (Rattus norvegicus [26]): 2.04%; uterus/blood %ID/g ratio (Rattus norvegicus [27]): 1.3%; ID/g (Rattus norvegicus [28]): 0.37%; uterus-to-blood ratio of %ID/g (Rattus norvegicus [29]): 10.55%
CO[C@H]1C[C@@]2(C)[C@@H](CC[C@@]2(O)/C=C/I)[C@@H]2CCc3c(ccc(O)c3F)[C@H]21																				27.7	

Reference: ChEMBL document CHEMBL1126849, “Synthesis of A-ring fluorinated derivatives of (17 alpha,20E/Z)-[125I]iodovinylestradiols: effect on receptor binding and receptor-mediated target tissue uptake” (J Med Chem, 1993)
